IMP-1 inhibitor – blocks Pseudomonas aeruginosa IMP-1 metallo-beta-lactamase; purified IMP-1, nitrocefin hydrolysis, epi-absorbance fluorescence; 290,000 compounds, 0.45% hits; inhibition, % at 5.6 µM;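 active means inhibition above the mean plus 3 SD of all compounds in the same screening run, cut at about 4.5% in these data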
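Assay system: purified recombinant IMP-1 beta-lactamase. Input: IMP-1 0.2 nM before substrate addition. Buffer or medium: Zinc- and detergent-supplemented HEPES buffer, pH 7.1. Schedule: 25 °C, 15 min preincubation, 25 min reaction. Signal: Epi-absorbance fluorescence, 480 nm excitation, 530 nm emission. Evaluation: percent inhibition from optical density relative to buffer-blank wells.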
VIM-2 inh – inhibitors of Pseudomonas aeruginosa VIM-2 metallo-beta-lactamase | purified VIM-2, nitrocefin hydrolysis, epi-absorbance fluorescence | inhibition, % at 5.6 µM | 290,000 compounds, 0.89% hits | AID 1527;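 active means inhibition above the mean of all tested compounds plus 3 SD, cutoff set per screening run, cut at about 7.5% in these data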;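 further: red hydrolysis product quenches plate fluorescence so inhibitors raise well fluorescence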
PvdQ acylase – blocks Pseudomonas aeruginosa PvdQ acylase activity. purified PvdQ acylase, fluorescence plate reader. inhibition, % at 10 µM. 340,000 compounds, 0.063% hits; in the data active means inhibition above about 30%, passing the limit was not always enough
PHOSPHO1 inh – PHOSPHO1 (human) inhibition. Q8TCT1. recombinant PHOSPHO1, absorbance phosphatase assay. inhibition, % at 13.3 µM. 290,000 compounds, 1.1% hits; in the data active means inhibition above about 60%
Target sequence (Q8TCT1 whole entry, looked up): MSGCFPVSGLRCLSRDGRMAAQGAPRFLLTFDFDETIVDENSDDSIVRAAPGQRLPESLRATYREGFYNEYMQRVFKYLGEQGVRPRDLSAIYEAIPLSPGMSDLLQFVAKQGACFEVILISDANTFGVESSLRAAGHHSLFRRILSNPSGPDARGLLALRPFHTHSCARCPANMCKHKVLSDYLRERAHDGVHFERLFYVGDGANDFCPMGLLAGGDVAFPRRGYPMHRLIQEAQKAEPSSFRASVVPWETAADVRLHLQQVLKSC
CR mimetic SO – caloric restriction mimetics inhibiting age-related superoxide in yeast. S. cerevisiae aged cells, superoxide DHE fluorescence; active compounds read low. superoxide response (% of plate mean), % at 10 µM. 330,000 compounds, 0.18% hits;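 active means superoxide response under a set limit, about three screen SD below normal, cut at about 65% in these data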;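 further: yeast aged for seven days with compound at 30 °C before DHE staining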
CR mimetic CP – yeast aging superoxide inhibition, cherry pick confirmation. S. cerevisiae aging, superoxide DHE fluorescence; active compounds read low. 850 compounds, 1% hits. superoxide response (% of plate), % at 10 µM. shares compounds with CR mimetic SO;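 active means superoxide signal below 65% of the plate average of sample wells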;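 further: cells aged with compound for 7 days at 30 degrees C before staining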
DHE fluor count – counter-screen for compounds affecting DHE oxidation and fluorescence in yeast. shares compounds with CR mimetic SO. S. cerevisiae BY4741, flow cytometry; active compounds read low. fluorescence response, % at 10 µM. 850 tested, under 10 active;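 active means fluorescence response below 15%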;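 further: lower means stronger quenching of DHE signal or ROS scavenging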
Of the large screens only hits and unclear results are named; the others gave an inactive call (follow-up assays come after a bar, where shown). Sampled rows, rich in hits. Any-hit rate of the full collection: about 2.2%.

Cc1cc([N+](=O)[O-])nn1Cc1ccc(C(=O)N/N=C/c2ccc(O)cc2O)cc1	CR mimetic SO 64.9 | CR mimetic CP inactive | DHE fluor count inactive
COn1c(-c2ccccc2)nc2ccc(Cl)cc21	none
Cc1nc2c(C)cccc2c2c1CCN2c1ccccc1F	none
CCOC(=O)c1cn2c3c(c(F)c(F)cc3c1=O)SC(N1CCOCC1)=N2	none (no result: PvdQ acylase, PHOSPHO1 inh, CR mimetic SO)
O=C(NCc1ccc(Cl)cc1)c1ccc(Cn2cc(C(F)(F)F)ccc2=O)cc1	none
O=C(NCc1ccncc1)c1ccc(N2CCCC2)c([N+](=O)[O-])c1	none
CCc1nnc(NC(=O)CSc2nnc(-c3cc4ccccc4cc3O)n2CC)s1	none
Cc1cc(C)c(S(=O)(=O)Nc2ccc(O)cc2)c(C)c1	none | CR mimetic CP inactive | DHE fluor count inactive
CCOC(=O)N1CCC(N2C(=O)c3ccccc3C2Nc2ccc(S(=O)(=O)N(CC)CC)cc2)CC1 (configuration not stated)	none
COC(=O)C1CN(C(=O)C(C)Oc2ccccc2Cl)c2ccccc2O1 (configuration not stated)	CR mimetic SO 63.5 | CR mimetic CP inactive | DHE fluor count inactive
COc1ccccc1-c1nnc(NC(=O)c2ccc(S(=O)(=O)N3CCOCC3)cc2)o1	none | CR mimetic CP inactive | DHE fluor count inactive
COc1cccc(NC(=O)Nc2ccc3c(c2)nc(C)n3C)c1	CR mimetic SO 60.6 | CR mimetic CP inactive | DHE fluor count inactive
COc1ccc(-c2cc(C(=O)OCc3ccccn3)c3ccccc3n2)cc1	none
CCN(CC)C(=O)CSC1=Nc2ccccc2C2=NC(Cc3c[nH]c4ccccc34)C(=O)N12 (configuration not stated)	CR mimetic SO 64.8 | CR mimetic CP inactive | DHE fluor count inactive
CCN(C[C@H]1N[C@@](Cc2ccccc2)(C(=O)OC)[C@H]2C(=O)N(Cc3ccccc3)C(=O)[C@@H]12)C(=O)Nc1ccc(C(F)(F)F)cc1	none (no result: IMP-1 inhibitor, VIM-2 inh, PHOSPHO1 inh)
CN(C(=O)CN1CCN(c2ccc([N+](=O)[O-])cn2)CC1)c1ccccc1	none (no result: PHOSPHO1 inh) | CR mimetic CP inactive | DHE fluor count inactive
CN1C(=O)c2cccc3c(Cl)ccc(c23)C1=O	none
COCc1nnc(NC(=O)c2ccc(S(=O)(=O)N3CCOCC3)cc2)o1	none | CR mimetic CP inactive | DHE fluor count inactive
CCOC(=O)C/C(C)=N/NC(=O)c1cccs1	CR mimetic SO 62.9 | CR mimetic CP inactive | DHE fluor count inactive
CCCCc1nc(SCC(=O)N2CCOCC2)c2c(=O)n(C)c(=O)n(C)c2n1	none
Nc1nc(SCc2ccccc2)n[nH]1	none
CCC(C)c1ccc(C(C)NC(=S)NC2CCCCC2)cc1 (configuration not stated)	CR mimetic SO 50.4 | CR mimetic CP inactive | DHE fluor count inactive
Nn1c(SCC(=O)Nc2cccc(Br)c2)nnc1C1CC1	none (no result: IMP-1 inhibitor, VIM-2 inh, PHOSPHO1 inh)
CCC(C(=O)OCC(=O)NCc1ccc2c(c1)OCO2)c1ccccc1 (configuration not stated)	none (no result: IMP-1 inhibitor, VIM-2 inh, PHOSPHO1 inh)
CCCN(C(=O)CCNC(=O)Cn1cnc2ccccc2c1=O)c1cccc(Cl)c1	none
Cc1nnsc1C(=O)NNC(=O)c1ccc(C(F)(F)F)cc1	CR mimetic SO 63.5 | CR mimetic CP inactive | DHE fluor count inactive
NC(=O)NC(=O)COC(=O)CCSc1ccccc1	none
CC(=O)Oc1ccc2c(c1)OC(c1ccccc1)CC21CC(C)(C)NC(=S)N1 (configuration not stated)	none
COc1ccc(Nc2cc(Nc3cc(OC)c(OC)c(OC)c3)ncn2)cc1	none (no result: PHOSPHO1 inh)
c1ccc2nc3ccccc3nc2c1	CR mimetic SO 63.5 | CR mimetic CP inactive | DHE fluor count inactive
Cc1cccc2cc(CN(Cc3cccnc3)C(=O)c3ccncc3)c(=O)[nH]c12	none
Cc1ccnn1-c1ccc(C(=O)OCC(=O)Nc2ccc(F)cc2)cc1	none (no result: IMP-1 inhibitor, VIM-2 inh, PHOSPHO1 inh, CR mimetic SO)
C[C@]12c3[nH]c4cc(-c5ccco5)ccc4c3CCN1C(=O)[C@@H](CC(=O)NCc1ccco1)C[C@@H]2C(=O)N1CCCCC1	none (no result: IMP-1 inhibitor, VIM-2 inh, PHOSPHO1 inh)
CC1CCCCN1S(=O)(=O)c1ccc(C(=O)Nc2nnc(C3=COCCO3)o2)cc1 (configuration not stated)	none | CR mimetic CP inactive | DHE fluor count inactive
COCc1nnc(NC(=O)c2ccc(S(=O)(=O)N3CCCc4ccccc43)cc2)o1	none | CR mimetic CP inactive | DHE fluor count inactive
CCCn1c2ccccc2c2nnc(SC(CC)C(=O)Nc3cc(C)on3)nc21 (configuration not stated)	none
CCOc1cccc(N)c1	none (no result: IMP-1 inhibitor, VIM-2 inh, PHOSPHO1 inh)
CCCCn1c(N)c(N(CCOC)C(=O)CSc2nnc(-c3ccc(F)cc3)n2N)c(=O)[nH]c1=O	none (no result: IMP-1 inhibitor, VIM-2 inh, PHOSPHO1 inh)
CCC(Oc1ccccc1)C(=O)Nc1ccc(C)c(S(=O)(=O)N2CCOCC2)c1 (configuration not stated)	none (no result: IMP-1 inhibitor, VIM-2 inh, PHOSPHO1 inh)
CC1CCCCN1S(=O)(=O)c1ccc(C(=O)Nc2nnc(-c3ccco3)o2)cc1 (configuration not stated)	none | CR mimetic CP inactive | DHE fluor count inactive
Cc1cc(C)cc(C(=O)Nc2ccc(N3CCN(C(=O)c4ccco4)CC3)cc2)c1	none
Cc1oc(-c2cccs2)nc1CN1CCC(CO)(CCOc2ccccc2)CC1	none
O=C(COC(=O)c1ccccc1SCC(=O)NC1CCS(=O)(=O)C1)NC1CCS(=O)(=O)C1 (configuration not stated)	none
Cc1nc(Nc2ccc(S(=O)(=O)N3CCCCC3C)cc2)c2nnn(Cc3ccccc3)c2n1 (configuration not stated)	CR mimetic SO 58.9 | CR mimetic CP inactive | DHE fluor count inactive
NC(=O)C1=CC2C3C=CC2(O)C(=O)OC3O1 (configuration not stated)	none (no result: IMP-1 inhibitor, VIM-2 inh, PHOSPHO1 inh, CR mimetic SO)
O=S(=O)(Cc1noc(-c2ccccc2Cl)n1)c1ccccn1	none
CN(c1ccccc1)S(=O)(=O)c1ccc(C(=O)NCc2ccccn2)cc1	none
C=CCNc1ncnc2c1cnn2-c1ccc(C)cc1C	none | CR mimetic CP inactive | DHE fluor count inactive
O=C(CCl)Nc1nc(-c2ccco2)c(-c2ccco2)s1	none
COc1ccc(CNC(=O)c2cc3ccccc3oc2=O)cc1	CR mimetic SO 63.2 | CR mimetic CP inactive | DHE fluor count inactive
O=C1c2cccc3cccc(c23)C(=O)N1CC1CCN(CC(O)COc2ccc3ccccc3c2)CC1 (configuration not stated)	none (no result: IMP-1 inhibitor, VIM-2 inh, PHOSPHO1 inh)
COc1ccc(CCNC(=O)c2ccc(OCC(=O)N3CCOCC3)c(OC)c2)cc1OC	CR mimetic SO 64.2 | CR mimetic CP inactive | DHE fluor count inactive
CCc1ccc(NC(=O)CSc2nnc(-c3ccco3)o2)cc1	CR mimetic SO 65.0 | CR mimetic CP inactive | DHE fluor count inactive
NC(=O)c1ccc(NC(=O)COC(=O)CCN=C2NS(=O)(=O)c3ccccc32)cc1	none (no result: IMP-1 inhibitor, VIM-2 inh, PHOSPHO1 inh)
CCOC(=O)c1c(C)[nH]c(C(=O)OCC(=O)NC2CCS(=O)(=O)C2)c1C (configuration not stated)	none

Source: PubChem (several laboratories)
